ASAP1 GAP inh: blocks human ASAP1-stimulated Arf1 GTP hydrolysis; inhibition, % at 16.5 µM; GDP FP detection; AID 624377; 360,000 compounds, 0.19% hits; Q9ULH1; in the data active = inhibition above about 25%;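 also: 0% = vehicle with enzyme and substrate and 100% = no enzyme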
MBD2 DNA inh: MBD2-methylated oligo binding inhibition; inhibition, % at 4.4 µM; 370,000 compounds, 0.31% hits; TR-FRET, MBD2 binding to methylated oligonucleotide; Q9UBB5; in the data active = inhibition above about 13%
ARFGAP1 inhibitor: inhibitors of rat ARFGAP1 | Q62848 | 360,000 compounds, 0.26% hits | Arfgap1-stimulated ARF1 GTP hydrolysis, GDP FP detection | inhibition, % at 16.5 µM;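 active = inhibition above a per-plate limit, mean inhibition of low control wells plus 3 SD, cut at about 25% in these data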;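 also: 0% = DMSO wells with enzyme and 100% = wells lacking Arfgap1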
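System: truncated rat Arfgap1 GAP domain / Medium: HEPES-based buffer, pH 7.5 / Also added: N-terminally truncated human ARF1-GTP substrate / Incubation: enzyme reaction 120 min at 25 °C after 20 min preincubation / Measured by: FP of antibody-bound GDP Alexa 633 tracer, ex 620/em 688 nm / Replicates: singlicate, each compound tested once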
TCR CD3 inh: inhibitors of human TCR-CD3 interaction; inhibition, % at 9.4 µM; TAMRA-labeled TCR probe fluorescence, biochemical; 360,000 compounds, 0.37% hits; in the data active = inhibition above about 19%;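 also: recombinant mutant TCR 2C K166C tagged with TAMRA read by polarization; 0% = receptor in buffer alone and 100% = receptor with positive control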
UHRF1 binding: UHRF1 methyl-DNA binding inhibition. UHRF1 binding to methylated oligo, TR-FRET. inhibition, % at 4.4 µM. 370,000 compounds, 0.75% hits. AID 687016; in the data active = inhibition above about 21%;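 also: UHRF1 SRA domain binding a hemimethylated CpG hairpin DNA probe; 0% = median of test compound wells and 100% = reference inhibitor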
LEDGF integ inh: blocks HIV-1 LEDGF/p75-dependent DNA integration; TR-FRET IN-LEDGF/p75 DNA integration, Eu/Cy5; inhibition, % at 3.7 µM; 370,000 compounds, 0.64% hits;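 active = inhibition above the screen-wide mean plus 3 SD, cut at about 13% in these data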;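 also: signal is the Cy5 over europium emission ratio at 671 and 618 nm; 0% = plate median of compound wells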
IN multimer act: HIV-1 integrase multimerization activation, counter-screen. TR-FRET HIV-1 integrase multimerization, biochemical. 2,000 compounds, 17% hits. activation, % at 7.7 µM. shares compounds with LEDGF integ inh; in the data active = activation above about 8.9%
TR-FRET interf: counter-screen for LEDGF/p75 integration inhibitors: TR-FRET optical interference | shares compounds with LEDGF integ inh | TR-FRET optical interference counterscreen, HIV-1 IN multimerization | inhibition, % at 7.7 µM | 2,000 tested, under 10 active | AID 1053135;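 active = inhibition above the mean over all tested compounds plus 3 SD, which no compound reached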;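 also: 0% = integrase with antibodies and DMSO and 100% = antibodies without integrase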
LEDGF integ conf: LEDGF/p75-dependent HIV-1 integration inhibition, confirmation. shares compounds with LEDGF integ inh. TR-FRET LEDGF/p75-dependent HIV-1 integration, biochemical. inhibition, % at 3.7 µM. 2,000 compounds, 36% hits; in the data active = inhibition above about 14%
An asterisk follows results filed as active; . = no result given. Only some compounds are listed: those with a hit (about 2% of all), similar ones and a draw of the others.

SMILES	ASAP1 GAP inh	MBD2 DNA inh	ARFGAP1 inhibitor	TCR CD3 inh	UHRF1 binding	LEDGF integ inh	IN multimer act	TR-FRET interf	LEDGF integ conf
C=CCN1C(=O)NC(=O)/C(=C/c2ccoc2)C1=O	-5.1	3.0	7.2	12.4	27.9*	14.2*	1.8	-9.1	41.5*
Cc1ccc(N2C(=O)NC(=O)/C(=C/C=C/c3ccco3)C2=O)cc1	-7.6	-2.9	-3.4	-3.9	10.2	35.2*	-0.9	4.6	24.3*
CC(=O)OC1C(O)C2=C3C4(C)C1C(C)(C)C(=O)CC4C3(O)C(OC(C)=O)C1(CC1C)C2=O (centres undefined)	0.3	1.1	10.8	7.9	-3.1	0.3	.	.	.
COC(=O)C1=C(c2cccc(C#N)c2)C[C@@H]2CC[C@H]1N2C(=O)N1CCc2cc(OC)c(OC)cc2C1	12.1	2.0	2.8	4.4	-2.4	-0.2	.	.	.
CC1CCCN(C(=O)CCl)C1 (centres undefined)	-8.6	-0.1	6.5	6.6	-1.1	70.7*	0.2	-1.1	-4.0

Bioassay records deposited in PubChem by The Scripps Research Institute Molecular Screening Center.
